# Assay results reported in ChEMBL document CHEMBL2331374, “Novel leucine ureido derivatives as inhibitors of aminopeptidase N (APN)” (Bioorg Med Chem, 2013).
# Tests used:
# [1] = Antiproliferative activity against human ES2 cells after 48 hrs by MTT assay; format: functional, cell-based; settings: ES-2, 48 h
# Procedure, shortened: (§1)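 Cells grown in RPMI1640 with FBS at 37 °C, 5% CO2; seeded 5000/well, 4 h before adding inhibitor at varied concentrations. After 48 h, 1% MTT added for 4 h, formazan dissolved in DMSO (15 min mixing), OD read at 570 nm. IC50 from three independent experiments, mean values.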
# [2] = biological target: Histone deacetylase 1/3/5/8 (Homo sapiens, UniProt Q13547+O15379+Q9UQL6+Q9BY41); experiment: Inhibition of HDAC1/HDAC3/HDAC5/HDAC8 in human HeLa nuclear extract using Boc-Lys(acetyl)-AMC as substrate incubated for 5 mins prior to substrate measured after 30 mins by spectrophotometric analysis; format: protein assay
# U-937 = experiment: Antiproliferative activity against human U937 cells after 48 hrs by MTT assay; format: functional, cell-based; settings: U-937, 48 h; procedure, shortened: as §1
# Aminopeptidase N [3] = biological target: T1, Aminopeptidase N (Sus scrofa, UniProt P15145); experiment: Inhibition of pig microsomal aminopeptidase N using L-leu-p-nitroanilide as substrate incubated for 5 mins prior to substrate addition measured after 30 mins by spectrophotometric analysis
# T1 sequence (P15145 whole entry): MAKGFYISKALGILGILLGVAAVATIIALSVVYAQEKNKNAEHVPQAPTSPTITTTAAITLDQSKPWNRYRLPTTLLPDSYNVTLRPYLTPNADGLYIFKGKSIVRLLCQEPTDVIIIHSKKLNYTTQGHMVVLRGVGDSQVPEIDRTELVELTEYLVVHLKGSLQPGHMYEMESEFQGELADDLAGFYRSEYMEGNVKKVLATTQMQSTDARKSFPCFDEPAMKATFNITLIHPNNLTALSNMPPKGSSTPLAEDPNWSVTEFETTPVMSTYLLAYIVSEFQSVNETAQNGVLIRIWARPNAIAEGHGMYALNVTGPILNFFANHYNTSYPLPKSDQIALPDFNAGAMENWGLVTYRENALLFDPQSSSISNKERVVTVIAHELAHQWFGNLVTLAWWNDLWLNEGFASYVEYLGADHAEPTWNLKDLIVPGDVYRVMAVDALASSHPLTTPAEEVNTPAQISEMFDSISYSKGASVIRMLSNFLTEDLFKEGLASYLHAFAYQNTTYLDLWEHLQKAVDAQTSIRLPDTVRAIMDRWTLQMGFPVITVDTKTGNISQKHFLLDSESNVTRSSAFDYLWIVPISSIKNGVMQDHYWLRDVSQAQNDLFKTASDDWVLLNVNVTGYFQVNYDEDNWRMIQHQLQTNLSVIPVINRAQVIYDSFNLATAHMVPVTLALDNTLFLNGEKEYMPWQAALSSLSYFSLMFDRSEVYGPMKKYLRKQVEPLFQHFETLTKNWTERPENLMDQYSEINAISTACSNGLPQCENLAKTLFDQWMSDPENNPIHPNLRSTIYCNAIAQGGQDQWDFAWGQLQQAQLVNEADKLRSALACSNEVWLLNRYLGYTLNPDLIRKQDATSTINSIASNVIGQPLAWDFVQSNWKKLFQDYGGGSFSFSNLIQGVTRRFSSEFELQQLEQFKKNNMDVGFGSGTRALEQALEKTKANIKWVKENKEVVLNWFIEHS
# Procedure, shortened: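 Porcine kidney microsomal aminopeptidase in 50 mM PBS, pH 7.2. Compounds at various concentrations preincubated with enzyme 5 min at 37 °C, then L-leu-p-nitroanilide added and incubated 30 min at 37 °C. IC50 from triplicate experiments, mean ± SD.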
# Aminopeptidase N [4] = biological target: Aminopeptidase N (Homo sapiens, UniProt P15144); experiment: Inhibition of aminopeptidase N in human ES2 cells using L-leu-p-nitroanilide as substrate incubated for 5 mins prior to substrate addition measured after 30 mins by spectrophotometric analysis; format: cell-based
# Procedure, shortened: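 Whole ES-2 cell suspension in PBS (1 × 10^5 cells/well) used as enzyme source. Compounds at various concentrations preincubated 5 min at 37 °C, then L-leu-p-nitroanilide added and incubated 30 min at 37 °C. IC50 from triplicate experiments, mean ± SD.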
# Aminopeptidase N (Homo sapiens, UniProt P15144), sequence (P15144 whole entry): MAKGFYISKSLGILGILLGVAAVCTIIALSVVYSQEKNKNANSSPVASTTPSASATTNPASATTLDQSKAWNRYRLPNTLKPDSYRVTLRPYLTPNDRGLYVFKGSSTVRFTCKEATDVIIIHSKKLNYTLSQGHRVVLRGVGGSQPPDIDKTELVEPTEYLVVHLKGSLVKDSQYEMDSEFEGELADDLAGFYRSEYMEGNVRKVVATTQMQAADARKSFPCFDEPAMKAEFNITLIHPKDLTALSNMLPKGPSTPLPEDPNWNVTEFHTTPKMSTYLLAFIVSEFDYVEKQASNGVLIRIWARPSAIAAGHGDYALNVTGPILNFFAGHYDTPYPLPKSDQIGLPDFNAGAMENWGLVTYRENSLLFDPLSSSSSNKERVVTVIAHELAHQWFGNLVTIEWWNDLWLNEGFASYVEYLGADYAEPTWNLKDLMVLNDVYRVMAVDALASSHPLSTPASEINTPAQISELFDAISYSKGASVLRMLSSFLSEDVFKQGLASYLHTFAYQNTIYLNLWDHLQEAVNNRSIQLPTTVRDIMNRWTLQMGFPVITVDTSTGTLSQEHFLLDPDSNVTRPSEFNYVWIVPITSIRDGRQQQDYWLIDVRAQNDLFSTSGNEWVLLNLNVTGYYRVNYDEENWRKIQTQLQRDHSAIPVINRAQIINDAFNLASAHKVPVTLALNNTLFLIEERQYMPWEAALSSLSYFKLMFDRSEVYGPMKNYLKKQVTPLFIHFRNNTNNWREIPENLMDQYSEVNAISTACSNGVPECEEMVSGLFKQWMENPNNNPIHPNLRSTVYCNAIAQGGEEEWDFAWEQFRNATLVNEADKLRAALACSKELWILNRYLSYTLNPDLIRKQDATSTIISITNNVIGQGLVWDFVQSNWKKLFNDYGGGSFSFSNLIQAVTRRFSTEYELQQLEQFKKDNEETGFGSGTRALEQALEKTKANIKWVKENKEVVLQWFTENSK
Compound,IC50 [1] [µM],IC50 [2] [µM],IC50 (U-937) [mM],IC50 (Aminopeptidase N [3]) [nM],IC50 (Aminopeptidase N [4]) [nM]
CC(C)C[C@H](NC(=O)[C@@H](O)[C@H](N)Cc1ccccc1)C(=O)O [UBENIMEX],620,> 100,> 1,,
CC(C)C[C@H](NC(=O)Nc1ccccc1C(F)(F)F)C(=O)NO,,> 100,,790,
CC(C)C[C@H](NC(=O)Nc1ccccc1F)C(=O)NO,,> 100,,520,
CC(C)C[C@H](NC(=O)Nc1ccccc1O)C(=O)NO,,> 100,,11900,
Cc1cccc(NC(=O)N[C@@H](CC(C)C)C(=O)NO)c1,,> 100,,240,
CC(C)C[C@H](NC(=O)NCc1ccccc1F)C(=O)NO,,> 100,,1380,
Cc1cccc(CNC(=O)N[C@@H](CC(C)C)C(=O)NO)c1,,> 100,,440,
CC(C)C[C@H](NC(=O)Nc1ccccc1Br)C(=O)NO,405,> 100,> 1,60,530
CC(C)C[C@H](NC(=O)NCc1cccc(Cl)c1)C(=O)NO,,> 100,,350,
Cc1ccccc1CNC(=O)N[C@@H](CC(C)C)C(=O)NO,,> 100,,900,
CC(C)C[C@H](NC(=O)Nc1cccc(C(F)(F)F)c1)C(=O)NO,,> 100,,1970,
CC(C)C[C@H](NC(=O)Nc1cccc(Br)c1)C(=O)NO,,> 100,,580,
CC(C)C[C@H](NC(=O)Nc1cccc(Cl)c1)C(=O)NO,,> 100,,1660,
COc1cccc(NC(=O)N[C@@H](CC(C)C)C(=O)NO)c1,,> 100,,1360,
CC(C)C[C@H](NC(=O)Nc1cccc(F)c1)C(=O)NO,,> 100,,1900,
CC(C)C[C@H](NC(=O)NCc1ccccc1Cl)C(=O)NO,,> 100,,220,650
CC(C)C[C@H](NC(=O)NCc1ccccc1Br)C(=O)NO,,> 100,,130,730
CC(C)C[C@H](NC(=O)Nc1ccccc1)C(=O)NO,,> 100,,1150,
Cc1ccccc1NC(=O)N[C@@H](CC(C)C)C(=O)NO,,> 100,,180,610
CC(C)C[C@H](NC(=O)Nc1ccccc1Cl)C(=O)NO,615,> 100,> 1,93,1310
COc1ccccc1NC(=O)N[C@@H](CC(C)C)C(=O)NO,480,> 100,> 1,130,700
CC(C)C[C@H](NC(=O)Nc1cccc(O)c1)C(=O)NO,,> 100,,1700,
